Tests used:
[1] = biological target: Voltage-dependent L-type calcium channel subunit alpha-1C (Oryctolagus cuniculus, UniProt P15381); assay: Antagonist activity at rabbit CaV1.2alpha1C transfected in HEK293 cells by FLIPR assay; type: cell-based
How it was run: (§1)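 HEK293 cells stably expressing the L-type channel (rat CaV1.3 α1D with all alternative splice sites, or rabbit CaV1.2 α1C), each co-expressed with rat β3 and α2δ-1 subunits. Cells plated at 4 × 10⁴ cells/well and cultured in DMEM with 10% FBS for 4 days. Calcium influx read by Fluo-8 no-wash dye fluorescence on FLIPR Tetra. IC50 from triplicate percent-inhibition data fitted to a one-site sigmoidal model.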

[2] = biological target: Voltage-dependent L-type calcium channel subunit alpha-1D (Rattus norvegicus, UniProt P27732); assay: Antagonist activity at rat CaV1.3alpha1D transfected in HEK293 cells by FLIPR assay; type: cell-based; how it was run: as §1
[3] = Selectivity ratio of IC50 for rabbit CaV1.2alpha1C to IC50 for rat CaV1.3alpha1D
How it was run: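 Selectivity is defined as […] the ratio of the CaV1.2 IC50 to the CaV1.3 IC50. Both IC50s come from the Fluo-8 FLIPR calcium influx assay in stably transfected HEK293 cells, each run in triplicate and fitted to a one-site sigmoidal model.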

Chain of Voltage-dependent L-type calcium channel subunit alpha-1C (P15381 whole entry, canonical isoform): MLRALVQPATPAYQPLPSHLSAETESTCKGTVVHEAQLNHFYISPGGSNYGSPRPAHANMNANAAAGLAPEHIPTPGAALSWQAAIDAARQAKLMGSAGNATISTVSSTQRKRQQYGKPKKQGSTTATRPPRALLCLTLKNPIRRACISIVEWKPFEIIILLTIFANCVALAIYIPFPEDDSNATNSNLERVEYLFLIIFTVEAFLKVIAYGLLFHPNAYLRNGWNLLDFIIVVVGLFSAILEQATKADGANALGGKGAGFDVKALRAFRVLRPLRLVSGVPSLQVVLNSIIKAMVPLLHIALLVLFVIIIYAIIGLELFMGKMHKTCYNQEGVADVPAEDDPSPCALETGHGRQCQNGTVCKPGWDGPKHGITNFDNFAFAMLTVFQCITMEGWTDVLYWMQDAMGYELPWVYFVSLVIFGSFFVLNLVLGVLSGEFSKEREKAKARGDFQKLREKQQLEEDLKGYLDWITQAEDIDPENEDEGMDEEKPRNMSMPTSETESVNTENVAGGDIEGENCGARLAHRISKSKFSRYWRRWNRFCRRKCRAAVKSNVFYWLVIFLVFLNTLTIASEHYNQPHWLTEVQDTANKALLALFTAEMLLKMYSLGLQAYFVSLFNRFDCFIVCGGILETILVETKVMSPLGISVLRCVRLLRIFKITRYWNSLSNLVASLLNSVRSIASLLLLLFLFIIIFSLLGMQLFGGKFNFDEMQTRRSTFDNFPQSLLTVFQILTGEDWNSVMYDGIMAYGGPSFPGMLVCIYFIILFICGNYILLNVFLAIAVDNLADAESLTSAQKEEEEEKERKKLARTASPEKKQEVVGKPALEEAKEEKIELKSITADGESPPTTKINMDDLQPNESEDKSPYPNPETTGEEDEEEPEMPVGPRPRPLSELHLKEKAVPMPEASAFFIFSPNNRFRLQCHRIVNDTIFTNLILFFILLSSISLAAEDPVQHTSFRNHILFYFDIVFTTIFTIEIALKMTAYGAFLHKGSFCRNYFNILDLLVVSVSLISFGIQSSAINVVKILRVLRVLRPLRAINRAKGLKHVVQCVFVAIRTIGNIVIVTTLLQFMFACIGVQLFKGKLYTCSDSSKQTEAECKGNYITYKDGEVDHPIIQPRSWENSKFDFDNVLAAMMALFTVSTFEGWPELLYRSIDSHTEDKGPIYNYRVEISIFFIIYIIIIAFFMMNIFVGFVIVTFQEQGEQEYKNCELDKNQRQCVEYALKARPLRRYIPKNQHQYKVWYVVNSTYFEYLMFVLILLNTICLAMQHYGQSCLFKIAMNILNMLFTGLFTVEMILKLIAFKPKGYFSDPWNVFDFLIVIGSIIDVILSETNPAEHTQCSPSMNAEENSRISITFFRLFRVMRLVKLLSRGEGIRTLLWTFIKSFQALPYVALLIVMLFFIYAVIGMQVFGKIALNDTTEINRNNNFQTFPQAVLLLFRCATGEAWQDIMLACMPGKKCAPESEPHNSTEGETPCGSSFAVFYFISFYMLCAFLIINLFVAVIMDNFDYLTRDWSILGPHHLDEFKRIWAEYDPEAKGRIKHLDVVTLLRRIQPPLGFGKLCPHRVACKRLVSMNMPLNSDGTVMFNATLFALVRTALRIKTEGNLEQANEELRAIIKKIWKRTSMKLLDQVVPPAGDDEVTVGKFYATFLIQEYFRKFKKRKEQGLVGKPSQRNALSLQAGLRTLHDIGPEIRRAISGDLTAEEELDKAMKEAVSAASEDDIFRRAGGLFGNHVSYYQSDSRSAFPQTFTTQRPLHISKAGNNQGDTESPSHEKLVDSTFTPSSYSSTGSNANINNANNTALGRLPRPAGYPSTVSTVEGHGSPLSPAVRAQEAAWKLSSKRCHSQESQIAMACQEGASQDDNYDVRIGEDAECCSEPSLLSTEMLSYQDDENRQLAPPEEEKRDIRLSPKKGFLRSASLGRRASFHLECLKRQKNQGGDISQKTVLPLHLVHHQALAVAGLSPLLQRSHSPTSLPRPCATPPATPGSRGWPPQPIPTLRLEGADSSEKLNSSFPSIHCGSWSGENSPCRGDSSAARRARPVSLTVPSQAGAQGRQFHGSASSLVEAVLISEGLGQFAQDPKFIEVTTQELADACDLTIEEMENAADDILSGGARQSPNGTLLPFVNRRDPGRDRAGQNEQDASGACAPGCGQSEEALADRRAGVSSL
Chain of Voltage-dependent L-type calcium channel subunit alpha-1D (P27732 whole entry): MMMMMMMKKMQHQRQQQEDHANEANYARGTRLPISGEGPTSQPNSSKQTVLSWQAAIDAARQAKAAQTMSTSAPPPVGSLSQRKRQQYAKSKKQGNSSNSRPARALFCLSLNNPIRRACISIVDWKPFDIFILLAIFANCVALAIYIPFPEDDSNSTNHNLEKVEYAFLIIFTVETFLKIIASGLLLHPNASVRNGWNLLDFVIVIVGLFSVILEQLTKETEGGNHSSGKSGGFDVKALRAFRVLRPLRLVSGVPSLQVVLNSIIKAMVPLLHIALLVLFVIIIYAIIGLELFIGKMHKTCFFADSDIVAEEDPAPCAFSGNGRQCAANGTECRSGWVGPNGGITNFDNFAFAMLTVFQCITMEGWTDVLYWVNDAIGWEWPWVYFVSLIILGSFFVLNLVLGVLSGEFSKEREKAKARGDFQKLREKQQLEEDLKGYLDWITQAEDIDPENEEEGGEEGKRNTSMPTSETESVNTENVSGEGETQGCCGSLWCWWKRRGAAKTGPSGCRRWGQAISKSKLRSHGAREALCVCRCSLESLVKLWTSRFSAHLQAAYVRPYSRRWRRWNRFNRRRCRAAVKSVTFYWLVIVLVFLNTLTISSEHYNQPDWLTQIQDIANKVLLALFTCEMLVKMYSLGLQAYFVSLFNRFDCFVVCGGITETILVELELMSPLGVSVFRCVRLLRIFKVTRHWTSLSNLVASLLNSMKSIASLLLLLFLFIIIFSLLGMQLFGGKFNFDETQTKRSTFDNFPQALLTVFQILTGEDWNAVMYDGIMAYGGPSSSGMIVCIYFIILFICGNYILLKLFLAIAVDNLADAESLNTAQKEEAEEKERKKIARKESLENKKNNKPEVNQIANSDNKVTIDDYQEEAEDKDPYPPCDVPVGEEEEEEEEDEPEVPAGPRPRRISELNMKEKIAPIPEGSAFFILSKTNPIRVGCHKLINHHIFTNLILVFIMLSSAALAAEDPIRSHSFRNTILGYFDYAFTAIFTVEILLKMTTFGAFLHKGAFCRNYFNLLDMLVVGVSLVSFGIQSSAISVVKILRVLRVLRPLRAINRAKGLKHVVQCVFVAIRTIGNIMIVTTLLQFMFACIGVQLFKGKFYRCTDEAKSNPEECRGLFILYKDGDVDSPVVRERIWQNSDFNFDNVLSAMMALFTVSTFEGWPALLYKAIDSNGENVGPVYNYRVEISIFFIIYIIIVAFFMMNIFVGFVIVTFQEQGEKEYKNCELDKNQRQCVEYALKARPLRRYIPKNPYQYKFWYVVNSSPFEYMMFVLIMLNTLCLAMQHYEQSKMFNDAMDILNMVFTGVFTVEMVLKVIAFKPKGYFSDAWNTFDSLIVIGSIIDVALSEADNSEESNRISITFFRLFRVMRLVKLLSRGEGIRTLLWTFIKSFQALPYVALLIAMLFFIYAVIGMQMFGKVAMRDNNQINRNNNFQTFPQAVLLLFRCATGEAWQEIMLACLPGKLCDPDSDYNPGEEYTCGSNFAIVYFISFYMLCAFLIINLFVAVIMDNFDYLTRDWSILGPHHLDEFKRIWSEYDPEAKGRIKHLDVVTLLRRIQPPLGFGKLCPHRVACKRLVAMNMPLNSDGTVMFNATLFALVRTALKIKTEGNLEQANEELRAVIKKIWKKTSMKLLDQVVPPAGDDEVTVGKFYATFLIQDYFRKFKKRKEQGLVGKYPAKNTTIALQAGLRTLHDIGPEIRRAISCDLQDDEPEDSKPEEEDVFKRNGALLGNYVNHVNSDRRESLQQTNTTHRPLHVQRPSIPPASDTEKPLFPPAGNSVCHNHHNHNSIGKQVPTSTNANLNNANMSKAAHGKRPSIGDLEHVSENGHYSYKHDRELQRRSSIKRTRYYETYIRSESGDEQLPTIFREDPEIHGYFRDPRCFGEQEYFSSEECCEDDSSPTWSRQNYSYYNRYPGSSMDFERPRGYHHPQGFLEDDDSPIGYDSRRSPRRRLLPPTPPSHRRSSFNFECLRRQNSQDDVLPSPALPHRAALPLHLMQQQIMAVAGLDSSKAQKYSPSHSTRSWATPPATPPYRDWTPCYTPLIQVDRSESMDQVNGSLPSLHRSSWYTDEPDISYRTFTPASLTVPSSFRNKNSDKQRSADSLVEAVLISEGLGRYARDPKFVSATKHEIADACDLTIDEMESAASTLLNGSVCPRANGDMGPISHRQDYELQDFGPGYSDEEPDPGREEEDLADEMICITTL

Row | SMILES | IC50 [1] [µM] | IC50 [2] [µM] | Ratio IC50 [3]
1 | CC1CCC(N2C(=O)CC(=O)N(CCc3ccc(Cl)cc3)C2=O)C1 (stereo not drawn) | 20.4 | 9.8 | –
2 | CC1(C)CCC(N2C(=O)CC(=O)N(CCc3cccc(Cl)c3)C2=O)C1 (stereo not drawn) | 43 | 5.6 | –
3 | COC(=O)C1=C(C)NC(=S)N(C(=O)OC(C)C)C1c1cccc([N+](=O)[O-])c1 (stereo not drawn) | – | – | < 2
4 | COC(=O)C1=C(C)NC(C)=C(C(=O)OC(C)C)C1c1cccc2nonc12 (stereo not drawn) | – | – | < 2
5 | C[C@H]1CCCC[C@H]1N1C(=O)CC(=O)N(CCc2cccc(Cl)c2)C1=O | 3.7 | 3.7 | –
6 | CCC1CCC(N2C(=O)CC(=O)N(CCc3cccc(Cl)c3)C2=O)C1 (stereo not drawn) | 15 | 7.3 | –
7 | C[C@H]1CCCC[C@H]1N1C(=O)CC(=O)N(CCc2ccc(Cl)cc2)C1=O | 8.3 | 6.1 | –
8 | O=C1CC(=O)N(C2CC3CCC2C3)C(=O)N1CCc1cccc(C(F)(F)F)c1 (racemic) | 100 | 2.4 | –
9 | CC(=O)O[C@H]1CCC[C@@H]1N1C(=O)CC(=O)N(CCc2cccc(Cl)c2)C1=O | 48.1 | > 100 | –
10 | O=C1CC(=O)N(C2CC3CCC2C3)C(=O)N1CCc1cc(C(F)(F)F)cc(C(F)(F)F)c1 (mixture of isomers) | 3.8 | 1.8 | –
11 | CO[C@H]1CCC[C@@H]1N1C(=O)CC(=O)N(CCc2cccc(Cl)c2)C1=O | 34.6 | 30.3 | –
12 | CC(Cc1ccc(Cl)cc1)N1C(=O)CC(=O)N(C2CC3CCC2C3)C1=O (racemic) | 4.1 | 3.6 | –
13 | O=C1CC(=O)N([C@H]2CCNC2)C(=O)N1CCc1cccc(Cl)c1 | > 100 | > 100 | –
14 | CC(C)C(=O)OCC1(N2C(=O)CC(=O)N(CCc3cccc(Cl)c3)C2=O)CCCC1 | 10.6 | 11.9 | –
15 | CC1CCC(N2C(=O)CC(=O)N(CCc3cccc(Cl)c3)C2=O)CC1 (stereo not drawn) | 46 | 35 | –
16 | COC(=O)[C@H](Cc1ccccc1)N1C(=O)CC(=O)N(C2CCCC2)C1=O | > 100 | > 100 | –
17 | CC(CN1C(=O)CC(=O)N(C2CCCC2)C1=O)c1cccc(Cl)c1 (stereo not drawn) | 20.7 | 4.2 | –
18 | CC(C)C(=O)O[C@H]1CCC[C@@H]1N1C(=O)CC(=O)N(CCc2cccc(Cl)c2)C1=O | 12.9 | 13.7 | –
19 | O=C1CC(=O)N(C2CCCC2)C(=O)N1c1cccc(C(F)(F)F)c1 | > 100 | > 100 | –
20 | O=C1CC(=O)N(C2CCCC2)C(=O)N1CCC(c1ccccc1)c1ccccc1 | 4.7 | 4.1 | –
21 | CCOC(=O)[C@@H]1CCC[C@@H]1N1C(=O)CC(=O)N(CCc2cccc(Cl)c2)C1=O | 12.6 | 12 | –
22 | C[C@@H]1[C@@H](C)CC[C@@H]1N1C(=O)CC(=O)N(CCc2cccc(Cl)c2)C1=O | 13.2 | 3.09 | –
23 | CC(C)(CN1C(=O)CC(=O)N(C2CC3CCC2C3)C1=O)c1cccc(Cl)c1 (mixture of isomers) | 2.8 | 2.3 | –
24 | CC1(C)[C@@H]2CC[C@H](CN3C(=O)CC(=O)N(CCc4cccc(Cl)c4)C3=O)[C@H]1C2 | 47 | 40 | –
25 | O=C1CC(=O)N(C2CCCC2)C(=O)N1CCc1cccc(Cl)c1 | > 100 | 6.3 | –

Row | SMILES | IC50 [1] [µM] | IC50 [2] [µM] | Ratio IC50 [3]
26 | CC1CCC(N2C(=O)CC(=O)N(CCc3ccc(Cl)cc3)C2=O)CC1 (stereo not drawn) | 30 | 11 | –
27 | COC(=O)C(Cc1ccc(Cl)cc1)N1C(=O)CC(=O)N(C2CCCC2)C1=O (stereo not drawn) | 13.4 | 7.5 | –
28 | O=C1CC(=O)N(C[C@H]2CCCO2)C(=O)N1CCc1cccc(Cl)c1 | 41 | > 100 | –
29 | COc1ccc([C@@H]2Sc3ccccc3N(CCN(C)C)C(=O)[C@@H]2OC(C)=O)cc1 | – | – | < 2
30 | CC1(C)[C@@H]2CC[C@H](CN3C(=O)CC(=O)N(CCc4ccc(Cl)cc4)C3=O)[C@H]1C2 | > 100 | > 100 | –
31 | C[C@H]1CCC[C@@H]1N1C(=O)CC(=O)N(CCc2ccc(Cl)cc2)C1=O (racemic) | 23 | 7 | –
32 | CC(C)OC(=O)[C@H]1CC[C@@H](N2C(=O)CC(=O)N(CCc3cccc(Cl)c3)C2=O)C1 | 8.5 | 10.4 | –
33 | CC1(C)[C@@H]2CC[C@@]1(C)[C@@H](N1C(=O)CC(=O)N(CCc3cccc(Cl)c3)C1=O)C2 | > 100 | > 100 | –
34 | C[C@@H](C1CCCCC1)N1C(=O)CC(=O)N(CCc2cccc(Cl)c2)C1=O | > 100 | 4.3 | –
35 | O=C1CC(=O)N([C@H]2C[C@H]3CC[C@@H]2C3)C(=O)N1CCc1cccc(C(F)(F)F)c1 | > 100 | 3 | –
36 | CC1CCC(N2C(=O)CC(=O)N(CCc3cccc(Cl)c3)C2=O)C1 (stereo not drawn) | 38 | 3.7 | –
37 | O=C1CC(=O)N(C2CCCc3ccccc32)C(=O)N1C1CCCC1 (stereo not drawn) | 20 | 19.7 | –
38 | CC1(C)CCC[C@H]1N1C(=O)CC(=O)N(CCc2cccc(C(F)(F)F)c2)C1=O | 3.1 | 2.7 | –
39 | O=C1CC(=O)N(C2CCCC2)C(=O)N1CCc1cc(Cl)cc(Cl)c1 | 3.3 | 1.4 | –
40 | CC(=O)OCC1(N2C(=O)CC(=O)N(CCc3cccc(Cl)c3)C2=O)CCCC1 | 29.1 | 39.3 | –
41 | O=C1CC(=O)N([C@@H]2C[C@@H]3CC[C@H]2C3)C(=O)N1CCc1cccc(C(F)(F)F)c1 | 76.6 | 2.1 | –
42 | C[C@H](c1cccc2ccccc12)N1C(=O)CC(=O)N(CCc2cccc(Cl)c2)C1=O | 10 | 10.8 | –
43 | CCC(CC)N1C(=O)CC(=O)N(CCc2cccc(Cl)c2)C1=O | 25.5 | 11.7 | –
44 | O=C1CC(=O)N(C2CCCC2)C(=O)N1CC1(c2ccc(Cl)cc2)CC1 | > 100 | 7.3 | –
45 | O=C1CC(=O)N([C@H]2C[C@H]3CC[C@@H]2C3)C(=O)N1CCc1ccc(Cl)cc1 | 100 | 2.1 | –
46 | C[C@@H]1[C@@H](N2C(=O)CC(=O)N(CCc3ccc(Cl)cc3)C2=O)C[C@H]2C[C@@H]1C2(C)C | 28 | 22 | –
47 | C[C@H]1CCC[C@H]1N1C(=O)CC(=O)N(CCc2ccc(Cl)cc2)C1=O | 10 | 2.8 | –
48 | COC(=O)[C@@H](Cc1ccccc1)N1C(=O)CC(=O)N(C2CCCC2)C1=O | 44.3 | 55 | –
49 | CC1(C)[C@@H]2CC[C@@]1(C)[C@@H](N1C(=O)CC(=O)N(CCc3ccc(Cl)cc3)C1=O)C2 | > 100 | > 100 | –
50 | O=C1CC(=O)N(C2CCCC2)C(=O)N1Cc1cccc(Cl)c1 | 46.7 | 43 | –

Row | SMILES | IC50 [1] [µM] | IC50 [2] [µM] | Ratio IC50 [3]
51 | O=C1CC(=O)N(C2CCCC2)C(=O)N1Cc1ccc(Cl)cc1 | 51.7 | 17.9 | –
52 | O=C1CC(=O)N(C2CCCC2)C(=O)N1CCc1ccc(-c2ccccc2)cc1 | 5.4 | 4.4 | –
53 | O=C1CC(=O)N(C2Cc3ccccc3C2)C(=O)N1C1CCCC1 | 16.4 | 14.4 | –
54 | C[C@H](C1CCCCC1)N1C(=O)CC(=O)N(CCc2cccc(Cl)c2)C1=O | > 100 | 9.7 | –
55 | CC1(C)CCC[C@@H]1N1C(=O)CC(=O)N(CCc2ccc(Cl)cc2)C1=O | 2.3 | 1.7 | –
56 | C[C@@H]1[C@@H](N2C(=O)CC(=O)N(CCc3cccc(Cl)c3)C2=O)C[C@H]2C[C@@H]1C2(C)C | > 100 | > 100 | –
57 | O=C(O)[C@H]1CC[C@@H](N2C(=O)CC(=O)N(CCc3cccc(Cl)c3)C2=O)C1 | > 100 | > 100 | –
58 | O=C(OCc1ccccc1)N1CC[C@H](N2C(=O)CC(=O)N(CCc3cccc(Cl)c3)C2=O)C1 | 33.9 | 50.3 | –
59 | CC1(C)CCC(N2C(=O)CC(=O)N(CCc3ccc(Cl)cc3)C2=O)C1 (stereo not drawn) | 26 | 3.7 | –
60 | C[C@H]1[C@H](N2C(=O)CC(=O)N(CCc3ccc(Cl)cc3)C2=O)C[C@@H]2C[C@H]1C2(C)C | > 100 | 18 | –
61 | O=C1CC(=O)N([C@H]2CCC[C@@H]2O)C(=O)N1CCc1cccc(Cl)c1 | > 100 | > 100 | –
62 | C[C@@H]1CCC[C@@H]1N1C(=O)CC(=O)N(CCc2ccc(Cl)cc2)C1=O | 5.1 | 3.1 | –
63 | O=C1CC(=O)N(C2CC3CCC2C3)C(=O)N1CCc1cc(Cl)cc(Cl)c1 (racemic) | 4.6 | 2.7 | –
64 | CC(C)c1ccc(CCN2C(=O)CC(=O)N(C3CCCC3)C2=O)cc1 | 57.6 | 39 | –
65 | C[C@H](c1cccc2ccccc12)N1C(=O)CC(=O)N(C2CCCC2)C1=O | 6.15 | 4.6 | –
66 | CC1(C)CCC[C@H]1N1C(=O)CC(=O)N(CCc2ccc(Cl)cc2)C1=O | 4.8 | 4.7 | –
67 | C[C@H]1[C@H](N2C(=O)CC(=O)N(CCc3cccc(Cl)c3)C2=O)C[C@@H]2C[C@H]1C2(C)C | > 100 | > 100 | –
68 | CCC1CCC(N2C(=O)CC(=O)N(CCc3ccc(Cl)cc3)C2=O)C1 (racemic) | 29 | 6.7 | –
69 | CC(CN1C(=O)CC(=O)N(C2CC3CCC2C3)C1=O)c1ccc(Cl)cc1 (racemic) | 8 | 3.4 | –
70 | O=C1CC(=O)N(C[C@H]2CCCO2)C(=O)N1CCc1ccc(Cl)cc1 | > 100 | > 100 | –
71 | CC(C)(CN1C(=O)CC(=O)N(C2CCCC2)C1=O)c1cccc(C(F)(F)F)c1 | 4.2 | 2.2 | –
72 | COC(=O)C1(N2C(=O)CC(=O)N(CCc3cccc(Cl)c3)C2=O)CCCC1 | 33.4 | 32.7 | –
73 | O=C1CC(=O)N(C2CCc3ccccc32)C(=O)N1C1CCCC1 (stereo not drawn) | 24.8 | 19.9 | –

Source: ChEMBL document CHEMBL2380260, “Structure-activity relationship of N,N'-disubstituted pyrimidinetriones as Ca(V)1.3 calcium channel-selective antagonists for Parkinson's disease” (J Med Chem, 2013)
